# From ChEMBL document CHEMBL1149648, “Norcantharimides, synthesis and anticancer activity: Synthesis of new norcantharidin analogues and their anticancer evaluation” (2007)
# Assays:
# Format in all cases: functional
# MCF7 = test: Cytotoxicity against human MCF7 cells at 100 uM after 72 hrs by MTT assay; conditions: MCF7, 72 h
# Procedure, shortened: (§1)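 Log-phase cells in DMEM with 10% FBS (37 °C, 5% CO2) were plated in duplicate at 2500–4000 cells/well. Agent was added 24 h later at a fixed final concentration of 100 µM and left for 72 h continuous exposure. Read-out was MTT absorbance at 540 nm, expressed as percent growth inhibition, where 100% means total growth inhibition.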
# [1] = Cytotoxicity against human BE2C cells at 100 uM after 72 hrs by MTT assay; conditions: BE(2)-C; procedure, shortened: as §1
# DU-145 = test: Cytotoxicity against human DU145 cells at 100 uM after 72 hrs by MTT assay; conditions: DU-145, 72 h; procedure, shortened: as §1
# A-431 = test: Cytotoxicity against human A431 cells at 100 uM after 72 hrs by MTT assay; conditions: A-431, 72 h; procedure, shortened: as §1
# SW480 = test: Cytotoxicity against human SW480 cells at 100 uM after 72 hrs by MTT assay; conditions: SW480, 72 h; procedure, shortened: as §1
# A2780 = test: Cytotoxicity against human A2780 cells at 100 uM after 72 hrs by MTT assay; conditions: A2780, 72 h; procedure, shortened: as §1
# NCI-H460 = test: Cytotoxicity against human H460 cells at 100 uM after 72 hrs by MTT assay; conditions: NCI-H460, 72 h; procedure, shortened: as §1
# [2] = Cytotoxicity against human SJG2 cells at 100 uM after 72 hrs by MTT assay; conditions: SJ-G2, 72 h; procedure, shortened: as §1
# HT-29 = test: Cytotoxicity against human HT29 cells at 100 uM after 72 hrs by MTT assay; conditions: HT-29, 72 h; procedure, shortened: as §1
Compound,inhibition at 100 µM (MCF7) [%],inhibition at 100 µM [1] [%],inhibition at 100 µM (DU-145) [%],inhibition at 100 µM (A-431) [%],inhibition at 100 µM (SW480) [%],inhibition at 100 µM (A2780) [%],inhibition at 100 µM (NCI-H460) [%],inhibition at 100 µM [2] [%],inhibition at 100 µM (HT-29) [%],GI50 (MCF7) [µM],GI50 [1] [µM],GI50 (DU-145) [µM],GI50 (A-431) [µM],GI50 (SW480) [µM],GI50 (A2780) [µM],GI50 (NCI-H460) [µM],GI50 [2] [µM],GI50 (HT-29) [µM]
O=C1[C@@H]2[C@H](C(=O)N1C1CCCCC1)[C@@H]1CC[C@H]2O1,< 10,< 10,< 10,< 10,< 10,< 10,< 10,< 10,< 10,,,,,,,,,
CC(C)(CO)N1C(=O)[C@@H]2[C@H](C1=O)[C@@H]1CC[C@H]2O1,< 10,< 10,< 10,< 10,< 10,< 10,< 10,< 10,< 10,,,,,,,,,
O=C1[C@@H]2[C@H](C(=O)N1CCCCCCCCCCCCN1C(=O)[C@@H]3[C@H](C1=O)[C@@H]1CC[C@H]3O1)[C@@H]1CC[C@H]2O1,,,,,,,,,,18,17,60,18,24,19,31,43,8.3
O=C1[C@@H]2[C@H](C(=O)N1CCO)[C@@H]1CC[C@H]2O1,45,< 10,< 10,< 10,18,15,16,< 10,31,,,,,,,,,
CCCCCCCCCCN1C(=O)[C@@H]2[C@H](C1=O)[C@@H]1CC[C@H]2O1,44,39,83,52,59,44,> 100,72,20,,,,,,,,,
O=C1[C@@H]2[C@H](C(=O)N1CCCCCCO)[C@@H]1CC[C@H]2O1,51,22,< 10,6,16,18,14,12,21,,,,,,,,,
O=C1[C@@H]2[C@H](C(=O)N1CCCN1CCOCC1)[C@@H]1CC[C@H]2O1,< 10,< 10,< 10,< 10,< 10,< 10,< 10,< 10,< 10,,,,,,,,,
O=C(O)c1ccc(N2C(=O)[C@@H]3[C@H](C2=O)[C@@H]2CC[C@H]3O2)cc1,< 10,< 10,< 10,< 10,< 10,< 10,< 10,< 10,< 10,,,,,,,,,
CCCCCCCCN1C(=O)[C@@H]2[C@H](C1=O)[C@@H]1CC[C@H]2O1,88,68,44,61,65,50,< 10,54,70,,,,,,,,,
O=C1[C@@H]2[C@H](C(=O)N1c1ccc(O)cc1)[C@@H]1CC[C@H]2O1,22,14,< 10,27,21,15,12,44,47,,,,,,,,,
O=C1[C@@H]2[C@H](C(=O)N1N1CCOCC1)[C@@H]1CC[C@H]2O1,12,39,3,30,29,7,18,3,29,,,,,,,,,
CCCCCCCCCCCCCCCCCCN1C(=O)[C@@H]2[C@H](C1=O)[C@@H]1CC[C@H]2O1,< 10,< 10,< 10,< 10,< 10,< 10,< 10,< 10,< 10,,,,,,,,,
